Results from ChEMBL document CHEMBL1131419, “Methoxy-substituted 3-formyl-2-phenylindoles inhibit tubulin polymerization” (J Med Chem, 1998).

Key:
Tubulin (Bos taurus) = Tubulin (Bos taurus) (UniProt Q6B856+Q862L2+Q862F3); assay: Tested for its capability of competing with colchicine for binding to tubulin.; type: protein assay; set-up: concentration or dose not given beside the values; details: concentration not given here
Outline: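 Calf brain tubulin (cycled, diluted 1:10 in PEM pH 6.6–6.7) incubated with 1 μM [3H]colchicine and 10 μM inhibitor (DMSO) for 30 min at 37 °C; GTP added on ice, mixture filtered through DEAE-cellulose filters, washed with PEM, bound radioactivity counted by liquid scintillation; no-tubulin mixtures as background. Mean of two independent experiments.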

Tubulin = Tubulin (Bos taurus, UniProt Q6B856+Q862L2+Q862F3); type: protein assay

| Structure (SMILES) | inhibition (Tubulin (Bos taurus)) [%] | IC50 (Tubulin) [µM] |
| --- | --- | --- |
| COc1ccc(-c2sc3cc(OC)ccc3c2C=O)cc1 | 56 | 1.8 |
| COc1ccc(-c2c(C=O)c3ccc(OC)cc3n2C)cc1 | 30 |  |
| COc1ccc(-c2[nH]c3cc(F)ccc3c2C=O)cc1 |  | 1.8 |
| CCCC1Cc2cc(O)ccc2-c2c(C=O)c3ccc(O)cc3n21 (configuration not stated) | 40 | 19 |
| CCCCC1Cc2cc(O)ccc2-c2c(C=O)c3ccc(O)cc3n21 (configuration not stated) |  | 8.9 |
| COc1ccc(-c2[nH]c3ccc(OC)cc3c2C=O)cc1 |  | 4 |

Further lines, results first:

| inhibition (Tubulin (Bos taurus)) [%] | IC50 (Tubulin) [µM] | Structure (SMILES) |
| --- | --- | --- |
| < 10 |  | CCCC1Cc2cc(OC)ccc2-c2c(C=O)c3ccc(OC)cc3n21 (configuration not stated) |
|  | 3.3 | COc1ccc(-c2[nH]c3ccccc3c2C=O)cc1 |
| 23 | 1.5 | COc1ccc(-c2[nH]c3cc(OC)ccc3c2C=O)cc1 |
